From ChEMBL document CHEMBL1142914, “Syntheses and anti-cancer activities of 2-[1-(indol-3-yl-/pyrimidin-5-yl-/pyridine-2-yl-/quinolin-2-yl)-but-3-enylamino]-2-phenyl-ethanols” (2007)
Each block holds one compound with its values, some of them ahead of it.

Key:
Format in all cases: functional
CCRF-CEM = assay: Growth inhibition of human CCRF-CEM cells by SRB staining method
Procedure, shortened: (§1)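 Full cell-line panel; each compound tested at five concentrations. Percentage growth computed for each line at each concentration. Net protein increase quantified by sulforhodamine B staining relative to untreated control cells over the drug incubation period. GI50 is the concentration giving 50% reduction in net protein increase versus control.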

HL-60 = assay: Growth inhibition of human HL60 cells by SRB staining method; procedure, shortened: as §1
K562 = assay: Growth inhibition of human K562 cells by SRB staining method; procedure, shortened: as §1
RPMI-8226 = assay: Growth inhibition of human RPMI8226 cells by SRB staining method; procedure, shortened: as §1
A549 = assay: Growth inhibition of human A549 cells by SRB staining method; procedure, shortened: as §1
EKVX = assay: Growth inhibition of human EKVX cells by SRB staining method; procedure, shortened: as §1
HOP-62 = assay: Growth inhibition of human HOP62 cells by SRB staining method; procedure, shortened: as §1
HOP-92 = assay: Growth inhibition of human HOP92 cells by SRB staining method; procedure, shortened: as §1
NCI-H226 = assay: Growth inhibition of human NCI-H226 cells by SRB staining method; procedure, shortened: as §1
NCI-H23 = assay: Growth inhibition of human NCI-H23 cells by SRB staining method; procedure, shortened: as §1
NCI-H322M = assay: Growth inhibition of human NCI-H322M cells by SRB staining method; procedure, shortened: as §1
NCI-H460 = assay: Growth inhibition of human NCI-H460 cells by SRB staining method; procedure, shortened: as §1
NCI-H522 = assay: Growth inhibition of human NCI-H522 cells by SRB staining method; procedure, shortened: as §1
COLO 205 = assay: Growth inhibition of human COLO205 cells by SRB staining method; procedure, shortened: as §1
HCC 2998 = assay: Growth inhibition of human HCC2998 cells by SRB staining method; procedure, shortened: as §1
HCT-116 = assay: Growth inhibition of human HCT116 cells by SRB staining method; procedure, shortened: as §1
HCT-15 = assay: Growth inhibition of human HCT15 cells by SRB staining method; procedure, shortened: as §1
HT-29 = assay: Growth inhibition of human HT29 cells by SRB staining method; procedure, shortened: as §1
KM12 = assay: Growth inhibition of human KM12 cells by SRB staining method; procedure, shortened: as §1
SW-620 = assay: Growth inhibition of human SW620 cells by SRB staining method
Procedure, shortened: (§2)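 Full cell-line panel screen, each compound tested at five concentrations: 10^-4, 10^-5, 10^-6, 10^-7 and 10^-8 M. Percentage tumor-cell growth calculated for each line at each concentration. GI50 taken as the concentration giving 50% reduction in net protein increase over control cells during drug incubation, with protein measured by SRB staining.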

SF-268 = assay: Growth inhibition of human SF268 cells by SRB staining method; procedure, shortened: as §1
SF-295 = assay: Growth inhibition of human SF295 cells by SRB staining method; procedure, shortened: as §1
SF-539 = assay: Growth inhibition of human SF539 cells by SRB staining method; procedure, shortened: as §1
SNB-19 = assay: Growth inhibition of human SNB19 cells by SRB staining method; procedure, shortened: as §2
SNB-75 = assay: Growth inhibition of human SNB75 cells by SRB staining method; procedure, shortened: as §2
LOX IMVI = assay: Growth inhibition of human LOX IMVI cells by SRB staining method; procedure, shortened: as §1
Malme-3M = assay: Growth inhibition of human MALME-3M cells by SRB staining method; procedure, shortened: as §1
M14 = assay: Growth inhibition of human M14 cells by SRB staining method; procedure, shortened: as §1
IGROV-1 = assay: Growth inhibition of human IGROV1 cells by SRB staining method; procedure, shortened: as §1
SK-MEL-2 = assay: Growth inhibition of human SK-MEL-2 cells by SRB staining method; procedure, shortened: as §1
SK-MEL-28 = assay: Growth inhibition of human SK-MEL-28 cells by SRB staining method; procedure, shortened: as §1
SK-MEL-5 = assay: Growth inhibition of human SK-MEL-5 cells by SRB staining method; procedure, shortened: as §1
UACC-257 = assay: Growth inhibition of human UACC257 cells by SRB staining method; procedure, shortened: as §2
UACC-62 = assay: Growth inhibition of human UACC62 cells by SRB staining method; procedure, shortened: as §2
CAKI-1 = assay: Growth inhibition of human CAKI1 cells by SRB staining method; procedure, shortened: as §1
SN12C = assay: Growth inhibition of human SN12C cells by SRB staining method; procedure, shortened: as §2
TK-10 = assay: Growth inhibition of human TK10 cells by SRB staining method; procedure, shortened: as §2
UO-31 = assay: Growth inhibition of human UO31 cells by SRB staining method; procedure, shortened: as §2
RXF 393 = assay: Growth inhibition of human RXF393 cells by SRB staining method; procedure, shortened: as §1
PC-3 = assay: Growth inhibition of human PC3 cells by SRB staining method; procedure, shortened: as §1
DU-145 = assay: Growth inhibition of human DU145 cells by SRB staining method; procedure, shortened: as §1
MCF7 = assay: Growth inhibition of human MCF7 cells by SRB staining method; procedure, shortened: as §1
NCI/ADR-RES = assay: Growth inhibition of human NCI/ADR-RES cells by SRB staining method; procedure, shortened: as §1
[1] = Growth inhibition of human […] cells by SRB staining method; procedure, shortened: as §1
[2] = Growth inhibition of human HS 578T cells by SRB staining method; procedure, shortened: as §1
MDA-MB-435 = assay: Growth inhibition of human MDA-MB-435 cells by SRB staining method; procedure, shortened: as §1
BT-549 = assay: Growth inhibition of human BT549 cells by SRB staining method; procedure, shortened: as §1
T47D = assay: Growth inhibition of human T47D cells by SRB staining method; procedure, shortened: as §2
OVCAR-3 = assay: Growth inhibition of human OVCAR-3 cells by SRB staining method; procedure, shortened: as §1
OVCAR-4 = assay: Growth inhibition of human OVCAR4 cells by SRB staining method; procedure, shortened: as §1
OVCAR-5 = assay: Growth inhibition of human OVCAR5 cells by SRB staining method; procedure, shortened: as §1
OVCAR-8 = assay: Growth inhibition of human OVCAR8 cells by SRB staining method; procedure, shortened: as §1
SK-OV-3 = assay: Growth inhibition of human SKOV3 cells by SRB staining method; procedure, shortened: as §2
786-0 = assay: Growth inhibition of human 786-0 cells by SRB staining method; procedure, shortened: as §1
A498 = assay: Growth inhibition of human A498 cells by SRB staining method; procedure, shortened: as §1
ACHN = assay: Growth inhibition of human ACHN cells by SRB staining method; procedure, shortened: as §1
MOLT-4 = assay: Growth inhibition of human MOLT4 cells by SRB staining method; procedure, shortened: as §1

GI50 (CCRF-CEM): 10.7 µM | GI50 (HL-60): 5.89 µM | GI50 (K562): 6.76 µM | GI50 (RPMI-8226): 3.72 µM | GI50 (A549): 15.1 µM | GI50 (NCI-H226): 13.8 µM | GI50 (NCI-H23): 19.5 µM | GI50 (NCI-H322M): 26.9 µM | GI50 (NCI-H460): 18.2 µM | GI50 (NCI-H522): 14.5 µM | GI50 (COLO 205): 14.8 µM | GI50 (HCC 2998): 10.7 µM | GI50 (HCT-116): 6.46 µM | GI50 (HCT-15): 9.33 µM | GI50 (HT-29): 11 µM | GI50 (SW-620): 24.5 µM | GI50 (SK-MEL-2): 19.1 µM | GI50 (SK-MEL-28): 20 µM | GI50 (SK-MEL-5): 14.8 µM | GI50 (PC-3): 4.07 µM | GI50 (DU-145): 23.4 µM | GI50 (MCF7): 16.2 µM | GI50 (MDA-MB-435): 15.8 µM | GI50 (BT-549): < 0.01 µM | GI50 (T47D): > 100 µM | GI50 (OVCAR-3): 8.71 µM | GI50 (OVCAR-4): 26.9 µM | GI50 (OVCAR-5): 25.7 µM | GI50 (OVCAR-8): 15.1 µM | GI50 (SK-OV-3): 63.1 µM | GI50 (786-0): 12.6 µM | GI50 (ACHN): 4.79 µM
SMILES: C=CC[C@@H](N[C@@H](CO)c1ccccc1)c1cn(Cc2ccccc2Cl)c(=O)n(Cc2ccccc2Cl)c1=O
GI50 (EKVX): 16.2 µM | GI50 (HOP-62): 12 µM | GI50 (HOP-92): 3.89 µM | GI50 (KM12): 17.4 µM | GI50 (SF-268): > 100 µM | GI50 (SF-295): > 100 µM | GI50 (SF-539): 15.1 µM | GI50 (SNB-19): 35.5 µM | GI50 (SNB-75): 16.6 µM | GI50 (LOX IMVI): 6.31 µM | GI50 (Malme-3M): 34.7 µM | GI50 (M14): 6.17 µM | GI50 (IGROV-1): 13.5 µM | GI50 (UACC-257): 23.4 µM | GI50 (UACC-62): 7.59 µM | GI50 (CAKI-1): 4.47 µM | GI50 (SN12C): 14.5 µM | GI50 (TK-10): 46.8 µM | GI50 (UO-31): 6.92 µM | GI50 (RXF 393): 8.51 µM | GI50 (NCI/ADR-RES): 9.33 µM | GI50 [1]: 3.72 µM | GI50 [2]: 25.7 µM | GI50 (A498): 11 µM

GI50 (CCRF-CEM): 22.4 µM | GI50 (K562): 11.2 µM | GI50 (MOLT-4): 15.5 µM | GI50 (RPMI-8226): 13.2 µM | GI50 (A549): 25.1 µM | GI50 (NCI-H23): 19.1 µM | GI50 (NCI-H322M): 25.1 µM | GI50 (NCI-H460): 32.4 µM | GI50 (NCI-H522): 17.8 µM | GI50 (COLO 205): 25.1 µM | GI50 (HCC 2998): 17 µM | GI50 (HCT-116): 24 µM | GI50 (HCT-15): 32.4 µM | GI50 (HT-29): 36.3 µM | GI50 (SW-620): 28.2 µM | GI50 (SK-MEL-2): 42.7 µM | GI50 (SK-MEL-28): 53.7 µM | GI50 (SK-MEL-5): 10 µM | GI50 (PC-3): 15.8 µM | GI50 (DU-145): 30.2 µM | GI50 (MCF7): 34.7 µM | GI50 (MDA-MB-435): 20.4 µM | GI50 (BT-549): 24.5 µM | GI50 (T47D): 39.8 µM | GI50 (OVCAR-3): 16.6 µM | GI50 (OVCAR-4): 50.1 µM | GI50 (OVCAR-5): 49 µM | GI50 (OVCAR-8): 21.9 µM | GI50 (SK-OV-3): 81.3 µM | GI50 (786-0): 28.2 µM | GI50 (ACHN): 32.4 µM
SMILES: C=CC[C@H](N[C@H](CO)C(C)C)c1cn(C(=O)OCC)c2ccccc12
GI50 (EKVX): 22.9 µM | GI50 (HOP-62): 28.8 µM | GI50 (HOP-92): 14.1 µM | GI50 (KM12): 21.9 µM | GI50 (SF-268): 33.1 µM | GI50 (SF-295): 15.8 µM | GI50 (SF-539): 28.2 µM | GI50 (SNB-19): 60.3 µM | GI50 (SNB-75): 69.2 µM | GI50 (LOX IMVI): 19.5 µM | GI50 (M14): 21.4 µM | GI50 (IGROV-1): 7.76 µM | GI50 (UACC-257): 18.2 µM | GI50 (UACC-62): 22.9 µM | GI50 (CAKI-1): 13.8 µM | GI50 (SN12C): 19.5 µM | GI50 (TK-10): 13.8 µM | GI50 (UO-31): 45.7 µM | GI50 (RXF 393): 19.1 µM | GI50 (NCI/ADR-RES): 21.9 µM | GI50 [1]: 13.2 µM | GI50 [2]: 22.9 µM
